Compound activity from PubChem BioAssay.
IMP-1 inhibitor: blocks Pseudomonas aeruginosa IMP-1 metallo-beta-lactamase; inhibition, % at 5.6 µM; purified IMP-1, nitrocefin hydrolysis, epi-absorbance fluorescence; 290,000 tested, 0.45% active;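 active = inhibition above the mean plus 3 SD of all compounds in the same screening run, cut at about 4.5% in these data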;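 also: 0% = IMP-1 with DMSO and 100% = DMSO wells lacking enzyme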
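system = purified recombinant IMP-1 beta-lactamase | amount = 0.2 nM IMP-1, as dispensed | medium = HEPES buffer pH 7.1 with ZnSO4 and Brij 35 | times = 25 °C, 15 min preincubation, 25 min reaction | detection = plate fluorescence quenching by hydrolysis product, ex 480/em 530 nm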
VIM-2 inhibitor: blocks Pseudomonas aeruginosa VIM-2 metallo-beta-lactamase; inhibition, % at 5.6 µM; 290,000 tested, 0.89% active; purified VIM-2, nitrocefin hydrolysis, epi-absorbance fluorescence;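 active = inhibition above the mean of all tested compounds plus 3 SD, cutoff set per screening run, cut at about 7.5% in these data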;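 also: red hydrolysis product quenches plate fluorescence so inhibitors raise well fluorescence; 0% = enzyme with DMSO and 100% = DMSO without enzyme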
NS3 helicase inh: inhibitors of Hepatitis C virus NS3 helicase | NS3 helicase DNA unwinding, Cy5 molecular beacon fluorescence | inhibition, % at 10.9 µM | 290,000 tested, 0.56% active | AID 1800;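 active = inhibition above the mean of all tested compounds plus 3 SD, set per campaign, cut at about 35% in these data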;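 also: 0% = DMSO wells and 100% = thioflavine S control wells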
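Test system: hepatitis C virus NS3 helicase domain fragment enzyme. Also added: annealed dual-labelled DNA beacon duplex, ATP-started. Timing: 60 min unwinding reaction at 25 °C after ATP addition. Technique: Cy5 fluorescence. Measure: % inhibition of unwinding.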
UBC9 SUMO inh: blocks human SUMOylation mediated by UBC9. P63279. HTRF SUMOylation assay, SAE1/SAE2 + UBC9, in vitro. inhibition, % at 35 µM. 290,000 tested, 0.36% active; in the data active = inhibition above about 50%, passing the limit was not always enough
Target sequence (P63279 whole entry, looked up): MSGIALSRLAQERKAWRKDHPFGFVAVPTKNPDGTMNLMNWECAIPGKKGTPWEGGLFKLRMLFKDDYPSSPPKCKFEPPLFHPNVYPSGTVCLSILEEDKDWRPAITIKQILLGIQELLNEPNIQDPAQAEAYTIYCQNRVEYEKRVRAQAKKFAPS
HCV core dimer: HCV core protein dimerization inhibition; inhibition, % at 5 µM; 300,000 tested, 0.33% active; TR-FRET GST/Flag-core106 dimerization, 1536-well;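 active = inhibition above the mean of all tested compounds plus 3 SD, set per screening campaign, cut at about 45% in these data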
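test system = GST/Flag-tagged HCV core106 proteins | probe or stimulus = Eu donor and XL665 acceptor anti-tag antibodies | times = compound-protein-antibody incubation 4 h at 22.5 °C | signal = TR-FRET, excitation 340 nm, emission 617 and 671 nm | measure = percent inhibition of core106 dimerization signal | controls = wells lacking GST-core106 and wells with excess unlabelled core106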
PHOSPHO1 inh: inhibitors of human PHOSPHO1 phosphatase | inhibition, % at 13.3 µM | recombinant PHOSPHO1, absorbance phosphatase assay | 290,000 tested, 1.1% active; in the data active = inhibition above about 60%
Target sequence (Q8TCT1 whole entry, looked up): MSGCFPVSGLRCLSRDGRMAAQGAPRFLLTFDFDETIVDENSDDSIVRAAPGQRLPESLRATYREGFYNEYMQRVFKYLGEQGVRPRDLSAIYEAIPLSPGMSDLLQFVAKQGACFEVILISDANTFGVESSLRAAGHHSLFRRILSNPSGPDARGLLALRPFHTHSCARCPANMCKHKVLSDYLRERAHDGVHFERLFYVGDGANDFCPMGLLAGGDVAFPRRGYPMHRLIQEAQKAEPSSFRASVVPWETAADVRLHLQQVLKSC
An asterisk follows results filed as active; / = not tested or not shown. In the library only some 3.1% were active in any assay of this set; here they are far more common.

SMILES | IMP-1 inhibitor | VIM-2 inhibitor | NS3 helicase inh | UBC9 SUMO inh | HCV core dimer | PHOSPHO1 inh
Cc1ccc(-n2c(N)c(C(=O)N3CCCCC3)sc2=S)cc1 | 0 | 0 | 2 | 18 | -1 | 76*
CCOC(=O)/C(=C/C=C1\Sc2ccccc2N1CC)C(C)=O | 4 | 5 | -3 | 20 | -34 | -1
O=C(CSc1nnc(-c2ccco2)o1)c1ccc[nH]1 | -3 | -3 | 19 | 41 | 63* | -26
Cc1nn2c(-c3cccc(NC(=O)c4ccco4)c3)nnc2c2ccccc12 | 3 | 9.8* | -5 | 18 | 25 | 10
O=C(O)c1cc(O)ccc1NC(=O)c1cccc2ccccc12 | -1 | -3 | 24 | 13 | 1 | 2
FC(F)Oc1ccc(-c2csc(NNC3=NCCCCC3)n2)cc1 | -2 | -2 | -13 | -4 | -7 | 61*
COc1ccc(CCNC(=O)c2cc3c(=O)n4ccccc4nc3n(Cc3ccco3)c2=N)cc1OC | -3 | 8.1* | -6 | 17 | 23 | 22
COc1cccc2sc3ccc(NCCC4CCCN4C)cc3c(=O)c12 (stereo unspecified) | -1 | 8.4* | -26 | 14 | -18 | 20
O=C(NC(=S)NNC(=O)c1cccs1)c1ccc(Br)o1 | -1 | -2 | 4 | 15 | -1 | 94*
CCOc1ccccc1-n1nnnc1SCC(=O)NC(=O)NCc1ccco1 | -3 | -3 | 20 | 11 | 57* | 59
CN(C)C(=O)c1ccc(-c2cc(C(F)(F)F)n(C)n2)s1 | -1 | -2 | 5 | 0 | -3 | 25
Cn1c(SCC(=O)n2c3c(c4ccccc42)CCCC3)nnc1-c1ccccc1 | 1 | 8.7* | 1 | 0 | 3 | 8
COc1cc(/C=N/NC(=O)C2=NNC(=O)C2C)ccc1O (stereo unspecified) | -6 | -3 | -1 | 10 | -6 | 8
COc1cc(/C=c2\sc3nc(-c4ccncc4)nn3c2=O)ccc1OC(C)=O | -4 | 8 | 6 | 11 | / | 87*
CC1=NN(c2ccc(C)c(C)c2)C(=O)/C1=C/c1ccc2c(c1)n(C)c(=O)n2C | -4 | -2 | 3 | 85* | -6 | -4
COc1c(Cl)cc(Cl)cc1/C=N/NC(=O)c1nnn(-c2nonc2N)c1CN1CCC(C)CC1 | -1 | 0 | -5 | 5 | 6 | 29
O=[N+]([O-])c1cccc(/C=N/n2c(C3CCCCC3)n[nH]c2=S)c1 | -1 | -2 | 2 | -6 | 4 | -3
CCCOc1ccccc1/C=C1/C(=O)ON=C1C | 1 | 8.2* | 9 | -6 | -4 | 10
O=C(c1cnc2n(c1=O)CCS2)N1CCN(C(c2ccccc2)c2ccc(Cl)cc2)CC1 (stereo unspecified) | 5.9* | 1 | -4 | 5 | 16 | -11
c1ccc(Cc2nnc3sc(-c4ccccn4)nn23)cc1 | -6 | -1 | -2 | 5 | 19 | 66*
COc1ccc(N(CC(=O)O)S(=O)(=O)c2ccc(C)cc2)cc1Cl | -1 | 11* | 1 | 14 | 1 | 50
COc1ccccc1C(=O)COC(=O)c1ccccc1O | -3 | 0 | -2 | 9 | 4 | 11
Cc1ccc(CNC(=O)c2ccc(CN3CCOCC3)cc2)cc1 | -4 | -3 | 5 | 12 | -8 | 84*
CSC1=NCCN1CCOc1ccccc1 | -1 | -1 | 2 | 8 | -5 | -12
Cc1cccc2cc(CN(Cc3cccnc3)C(=O)c3ccncc3)c(=O)[nH]c12 | -3 | -1 | 3 | 13 | 0 | -21
SMILES | IMP-1 inhibitor | VIM-2 inhibitor | NS3 helicase inh | UBC9 SUMO inh | HCV core dimer | PHOSPHO1 inh
COCCCn1c(SCC(=O)N2CCc3ccccc32)nnc1-c1ccoc1C | -1 | -1 | 0 | / | 55* | /
O=C(NN=C1CCCCCCC1)c1ccc(F)cc1 | -2 | -2 | -6 | -3 | -2 | -4
COC(Cc1n[nH]c(=S)n1-c1ccccc1)OC | -4 | -1 | 0 | 34 | 1 | 79*
O=c1oc(-c2ccccc2)cc(Cl)c1Cl | -4 | -1 | -5 | -21 | -5 | 5
O=C(c1cc2c(=O)n3ccccc3nc2s1)N1CCN(Cc2ccccc2)CC1 | -2 | 8.2* | -3 | 25 | 9 | 27
CCCCCCCNC(=O)C1CC(=O)N(C)C(=Nc2ccc(OC)cc2)S1 (stereo unspecified) | -5 | -4 | 6 | -16 | -2 | -3
O=C(NCc1cccnc1)c1ccc(COc2cccc3ccccc23)o1 | 1 | -2 | 8 | 12 | 61* | 38
O=C(N/N=C/c1cn[nH]c1-c1ccc(Cl)cc1)c1ccc([N+](=O)[O-])cc1 | -3 | -7 | 2 | -19 | -2 | 19
Cc1cc(C(=O)CSc2nnc(-c3cccnc3)n2-c2ccccc2F)c(C)n1CC1CCCO1 (stereo unspecified) | -3 | -3 | 6 | 16 | 14 | 53
COc1ccc(-n2nc3c(N4CCC(C(=O)NCc5ccccc5C)CC4)nnc(C)c3c2C)cc1 | 11* | 3 | -26 | 23 | 15 | 28
CCC(C)(C)NC(=O)C(c1cccc(OC)c1OC)N(CCOC)C(=O)CCC(=O)Nc1cc(C)on1 (stereo unspecified) | -1 | -1 | -5 | 9 | -2 | 42
O=C(CSc1nnc(CNC(=O)c2c(F)cccc2F)o1)NCC1CCCO1 (stereo unspecified) | -3 | -1 | 0 | 3 | -1 | 19
Cc1ccccc1S(=O)Cc1ccc(C(=O)N2CCN(C(=O)c3ccco3)CC2)o1 (stereo unspecified) | -1 | -2 | 6 | 0 | 7 | 42
CCN(CC)CCCNC(=O)c1cc2c(-c3ccc(Cl)cc3)nn(C)c2s1 | -1 | -1 | -76 | 31 | -4 | 19
Cc1cc(C(=O)CSc2nnc(-c3ccc(F)cc3)o2)c(C)n1CC1CCCO1 (stereo unspecified) | 0 | -3 | 9 | 20 | 9 | 100*
CCOc1ccc(CCNC(=O)CS(=O)(=O)Cc2nc(-c3ccc(OC)cc3)oc2C)cc1 | 1 | 1 | -4 | 21 | 2 | 64*
Cc1ccc(OCC(=O)c2ccc(Cl)s2)c([N+](=O)[O-])n1 | -2 | 1 | 11 | 25 | 57* | 28
CCOC(=O)c1ccc(NS(=O)(=O)c2ccc3[nH]c(=O)[nH]c3c2)cc1 | -7 | -8 | 3 | -6 | -3 | 63*
CCc1noc(C)c1C(=O)OCC(=O)NC(=O)c1ccccc1 | -2 | -2 | -3 | 4 | 0 | 36
CN(CC(=O)Nc1ccccc1C(F)(F)F)C(=O)c1cc([N+](=O)[O-])ccc1N1CCOCC1 | -4 | -1 | 9 | -4 | 3 | -2
COc1ccc(OCC(=O)N/N=C2\CCCCc3ccccc32)cc1 | 0 | 0 | -2 | 2 | 3 | 15
CCC(c1nnnn1CCOC)N(Cc1cc2cc(C)c(C)cc2[nH]c1=O)CC1CCCO1 (stereo unspecified) | 0 | -2 | -8 | 29 | -3 | 76*
